Assay outcomes: PubChem BioAssay, several laboratories
Sampled rows, rich in hits. Any-hit rate of the full collection: about 2.1%.
PABP FP inh – PABP-poly(A) binding inhibition; inhibition, % at 35 µM; AID 2014; hit rate 1% among 290,000; PABP-poly(A) RNA binding, fluorescence polarization;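 note: calls also rest on retests at 20 µM and on dose response follow-up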
EBNA-1 inh – blocks EBNA-1 binding to DNA; EBNA-1 DNA binding, fluorescence polarization; inhibition, % at 14.8 µM; hit rate 0.34% among 300,000; in the data active = inhibition above about 28%
HCV NS3 hel inh – HCV NS3 helicase inhibition. NS3 helicase DNA unwinding, Cy5 molecular beacon fluorescence. inhibition, % at 10.9 µM. hit rate 0.56% among 290,000. AID 1800;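 active = inhibition above the mean of all tested compounds plus 3 SD, set per campaign, cut at about 35% in these data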;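 note: 0% = DMSO wells and 100% = thioflavine S control wells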
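Material: hepatitis C virus NS3 helicase domain fragment enzyme; measured by: Cy5 fluorescence, 0 and 60 min reads; control set: DMSO and thioflavine S; incubation: 60 min unwinding reaction at 25 °C after ATP addition; read-out basis: % inhibition from 60/0 min fluorescence ratio, DMSO 0%, thioflavine S 100%; repeats: singlicate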
ZTA DNA inh – blocks Epstein-Barr virus ZTA, an EBNA-1 counter-screen. P03206. ZTA-DNA binding, fluorescence polarization. inhibition, % at 11 µM. hit rate 0.15% among 320,000; in the data active = inhibition above about 33%
Target sequence (P03206 whole entry, looked up): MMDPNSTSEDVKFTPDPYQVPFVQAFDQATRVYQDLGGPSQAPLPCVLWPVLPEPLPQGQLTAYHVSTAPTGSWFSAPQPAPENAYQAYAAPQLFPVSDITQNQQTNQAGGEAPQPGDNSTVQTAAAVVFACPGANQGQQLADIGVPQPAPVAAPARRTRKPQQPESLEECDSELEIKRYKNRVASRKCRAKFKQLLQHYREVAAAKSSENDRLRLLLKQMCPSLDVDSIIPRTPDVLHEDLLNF
PABP1 MLLE inh – blocks PAM2 peptide binding to the PABP1 MLLE domain; P11940; AID 588489; inhibition, % at 20 µM; GST-MLLE / FITC-PAM2 fluorescence polarization; hit rate 0.36% among 360,000; in the data active = inhibition above about 35%, passing the limit was not always enough;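 note: plate controls were DMSO wells with GST-MLLE for no effect and wells lacking GST-MLLE protein for full effect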
eIF4H FP inh – inhibitors of RNA binding by human eIF4H. Q15056. eIF4H fluorescence polarization binding assay. inhibition, % at 35 µM. hit rate 0.94% among 290,000. AID 2012;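 note: calls also rest on retests at 20 µM and on dose response follow-up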
* hit, by the source's call; ? = inconclusive; . = no result shown; + = active, no number. Unless noted, the rule behind the calls is not given here.

SMILES	PABP FP inh	EBNA-1 inh	HCV NS3 hel inh	ZTA DNA inh	PABP1 MLLE inh	eIF4H FP inh
O=C(/C=C/c1ccccc1)NCc1ccco1	-3.8	-1.2	2.0	11.5	-9.3	-6.3
Cc1cc(C)n(CC(=O)N/N=C/c2ccccn2)n1	19.8	1.0	-3.6	2.1	9.8	1.9
CSc1cccc(NC(=S)N2CCC(N(C)C3CCCC3)CC2)c1	60.9*	-2.7	-0.7	-7.4	-40.4	2.1*
O=C(Nc1cccnc1)C1CCCN(S(=O)(=O)c2cccc3nsnc23)C1 (stereo not given)	-0.9	-5.2	0.6	-3.3	-4.2	5.0
O=C(Nc1ccc(-n2nncc2-c2ccco2)cc1)c1cc2ccccc2oc1=O	6.8	19.2	16.6	-2.0	-3.1	60.9*
CC1=CC2(O)OCCN(CCO)C2=CC1=O (stereo not given)	-4.4	4.7	3.5	2.6	16.6	81.5*
CC(C)OC(=O)c1c2nc3ccccc3nc2n2c1[nH]c(=O)c1ccccc12	67.8*	-1.1	-6.8	0.5	.	52.6*
CN(C)CCCNCCCNC(=O)c1ccco1	63.7*	3.2	0.8	3.4	6.0	33.2*
CC1(OC(=O)CCc2ccccc2)C(=O)C=C2C=C3CCCN3C=C2C1=O (stereo not given)	55.1*	-11.7	.	-2.4	3.5	83.1*
Cc1c(C)c2c(OCC(=O)Nc3ccc(CCO)cc3)cc3c(c2oc1=O)CCC(C)(C)O3	-8.7	-0.5	-15.8	5.6	-0.9	-14.6
O=C1NN(c2ccc(Cl)c(Cl)c2)C(=O)/C1=C/c1ccc(-c2ccccc2C(=O)O)o1	64.0*	.	32.1	.	24.5	40.0*
CCOC(=O)C1(CC2CC2)CCN(Cc2ccc(OC)cc2F)CC1	75.8	-1.5	-13.7	8.1	-6.8	88.8*
CC1CN(CC(=O)N2CCc3[nH]c4ccccc4c3C2)CC(C)O1 (stereo not given)	30.0	2.5	0.7	-1.6	19.4	15.3
Cc1ccc2nc(NCc3ccco3)c(C=NCc3ccco3)c(=O)n2c1	86.1*	-3.0	13.6	-1.9	-0.1	67.8*
COC(=O)C(C#N)c1nc2ccccc2nc1N1CCN(Cc2ccc3c(c2)OCO3)CC1 (stereo not given)	19.7	5.8	.	0.0	.	11.3
O=c1cc[nH]c2c(Cl)cccc12	-2.7	-17.9	4.4	-3.3	-2.0	4.7
O=C(Nc1cccc(Cl)c1N1CCCCC1)c1ccc(N2CCOCC2)c([N+](=O)[O-])c1	71.3*	6.5	0.6	-10.2	-4.4	+
COC(=O)c1cc(NC(=S)Nc2cc(Cl)cc(Cl)c2)cc(C(=O)OC)c1	1.0	4.2	-3.5	4.8	36.3*	-0.8
CC1(C(O)(C#CC[N+]2(C)CCCCC2)c2ccccc2)CCCC1 (stereo not given)	70.0*	-18.6	-5.5	-15.3	-123.1	6.9
CN1CCCCC1(C)C(=O)NCc1ccc(C(C)(C)C)cc1 (stereo not given)	.	.	.	.	2.1	.
COc1ccc(OCc2cc(C(=O)O)c(C)o2)cc1	47.9*	0.1	6.5	-4.6	.	?
CC(=O)Oc1cccc(N2C(=O)c3cccc4c([N+](=O)[O-])ccc(c34)C2=O)c1	14.5	0.3	16.2	12.1	8.4	11.5
CN(C(=O)c1ccccn1)c1nnc(-c2cnccn2)s1	11.4	-0.6	5.8	-10.3	-0.1	-3.4
CC(C)N(C(=O)Cn1cc(S(=O)(=O)CC(=O)NC2CCCCC2)c2ccccc21)C(C)C	2.1	1.4	7.0	16.6	-7.1	4.4
Cc1ccc(C(=O)CCC(=O)OCC(=O)Nc2cc(S(=O)(=O)N(C)C)ccc2C)cc1	.	.	.	.	-2.7	.
SMILES	PABP FP inh	EBNA-1 inh	HCV NS3 hel inh	ZTA DNA inh	PABP1 MLLE inh	eIF4H FP inh
Cc1cc(C)c(NC(=O)COC(=O)c2cccc3c2C(=O)c2ccccc2C3=O)c(C)c1	-3.7	-14.8	-15.0	-12.4	8.4	1.0
Nc1c(/C=C2/C=CC(=O)C(O)=C2)c(=O)nc2sc(CC(=O)N3CCCCC3)nn12	54.4*	-5.2	30.1	-7.8	-50.5	68.9*
Cc1ccc(F)cc1C(=O)N1CCCC1(C)C(=O)NCC(C)C (stereo not given)	.	.	.	.	1.3	.
O=C1N=c2ccccc2=C1c1c(O)n(-c2cccc(F)c2)[nH]c1=O	-1.5	5.6	23.4	10.9	37.8*	10.6
CCN(CC(=O)Nc1ccc2c(c1)OCCO2)C(=O)/C=C/c1ccccc1	-12.6	5.1	-5.7	-9.3	-8.0	-11.5
NC(=O)c1cc[n+](CC2=C(C(=O)O)N3C(=O)[C@@H](NC(=O)C(c4ccccc4)S(=O)(=O)[O-])[C@H]3SC2)cc1 (stereo not given in full)	-11.4	6.2	5.3	35.0*	26.9	-1.8
O=[N+]([O-])c1ccc(C2=NN(c3ccccc3)C(c3ccco3)C2)cc1 (stereo not given)	53.8*	.	21.9	.	-95.0	103.6*
NC(=O)CSc1nc2ccccc2c(=O)n1-c1ccccc1	-3.3	-1.4	0.9	-7.0	-2.8	-5.4
CN=c1scc(-c2ccc([N+](=O)[O-])cc2)n1/N=C/c1ccco1	-2.3	0.2	11.2	4.5	3.2	7.6
CC(=O)NC(CC(=O)OCC(=O)Nc1cc(S(=O)(=O)N2CCCCC2)ccc1C)c1ccccc1 (stereo not given)	.	.	.	.	-16.5	.
CCOC(=O)N1CCC(N(CCN(C)C)C(=S)Nc2cccc(SC)c2)CC1	-3.8	-1.6	-11.9	2.7	17.2	5.9
O=C(NN=Cc1ccccc1)C(Oc1ccccc1)c1ccccc1 (stereo not given)	.	.	.	.	-3.8	.
COc1ccc(-n2c(SCC(N)=O)nc3nc4c(cc3c2=O)COC(C)(C)C4)cc1	-10.2	-7.9	6.0	-4.6	5.7	-13.9
CC(=O)N1CCN(C(=O)COC(=O)c2ccc(S(C)(=O)=O)cc2)CC1	.	.	.	.	4.0	.
N#C/C(=C\c1c(N2CCC(C(N)=O)CC2)nc2ccccn2c1=O)C(=O)NCc1ccco1	+	3.3	1.6	-15.8	-6.8	62.2*
CCOC(=O)N1CCC(Nc2nc3ccccc3n3nnnc23)CC1	47.7*	-3.9	-0.5	10.0	7.7	?
COCCN1C(=O)N[C@@H](c2cccc(F)c2)C(C(=O)OC)=C1C	1.7	6.8	.	-20.8	1.5	0.5
COc1ccc(/C(C)=C(\C#N)C(=O)OC(C)C)cc1OC	6.0	9.2	-1.8	4.7	1.9	-11.9
O=C(Cn1c2ccccc2c2nc3n(c(=O)c21)CCS3)Nc1ccccc1C(F)(F)F	6.7	-8.9	5.4	2.3	18.8	-4.3
CCOC(=O)Cc1csc(NC(=O)CSc2nc(C)cc(C)n2)n1	.	.	.	.	7.7	.
Cc1cccn2c(=O)c(C=O)c(N3CCN(c4ccc(F)cc4)CC3)nc12	36.1*	-5.0	4.0	-6.2	6.3	96.1*
Cc1nnc(N2C(=O)C(O)=C(C(=O)c3ccco3)C2c2ccc(C(C)C)cc2)s1 (stereo not given)	+	-3.0	32.4	7.7	30.7	51.7*
